The list is not random: actives were taken first. Their share in the collection is about 2.1%.
Runt-CBFb FRET: inhibitors of RUNX1 Runt–CBFb binding, primary screen, biochemical, FRET, Cerulean-Runt, Venus-CBFb, uHTS. Runt-related transcription factor 1 (Homo sapiens) + Core-binding factor subunit beta …. Cerulean-Runt/Venus-CBFb FRET ratio 530/480, 1 h. inhibition, % at 20 µM. 220,000 compounds, 0.46% hits. AID 1496, 2009;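 active = inhibition over about 50% at 20 µM in the single-dose screen, limit read from the data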;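 also: 0% = DMSO wells and 100% = excess unlabeled CBFb competitor control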
Target sequence (Q01196 whole entry, looked up): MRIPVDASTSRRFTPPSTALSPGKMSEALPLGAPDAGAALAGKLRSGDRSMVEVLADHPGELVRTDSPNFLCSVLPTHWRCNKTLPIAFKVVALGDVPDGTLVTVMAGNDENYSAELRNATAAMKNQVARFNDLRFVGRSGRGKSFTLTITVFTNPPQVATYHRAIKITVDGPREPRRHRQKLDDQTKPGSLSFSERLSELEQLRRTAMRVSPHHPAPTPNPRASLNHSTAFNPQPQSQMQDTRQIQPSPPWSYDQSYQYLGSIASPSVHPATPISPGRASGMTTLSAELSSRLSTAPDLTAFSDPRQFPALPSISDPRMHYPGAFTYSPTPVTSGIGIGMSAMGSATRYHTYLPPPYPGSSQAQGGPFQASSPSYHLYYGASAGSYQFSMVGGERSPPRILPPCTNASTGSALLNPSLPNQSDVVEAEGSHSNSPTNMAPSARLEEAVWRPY
Target sequence (Q13951 whole entry, looked up): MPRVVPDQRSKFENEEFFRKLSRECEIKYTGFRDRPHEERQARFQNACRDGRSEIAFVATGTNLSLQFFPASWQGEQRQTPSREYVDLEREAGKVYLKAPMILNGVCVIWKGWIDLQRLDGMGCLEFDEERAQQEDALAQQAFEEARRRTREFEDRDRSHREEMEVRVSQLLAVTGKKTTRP
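Buffer or medium: Tris pH 7.5 buffer with BSA. Assay system: Cerulean-labeled Runt domain protein. Amount: each fluorescent fusion protein 100 nM. Read-out basis: loss of energy transfer signal. Incubation: 1 h compound exposure, room temperature. Probe or stimulus: Venus-CBFb binding partner, 100 nM. Detection: FRET, excitation 422 nm, emission at 530 and 480 nm.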
MEX-5 binding: MEX-5 zinc finger RNA-binding disruptors – biochemical, C. elegans, fluorescence polarization, MLPCN library, primary screen; Zinc finger protein mex-5 (Caenorhabditis elegans), Q9XUB2; MEX-5/FITC-TCR2 RNA binding; active compounds read low; activity score (negative = inhibition of binding), % at 10 µM; 300,000 compounds, 0.38% hits; AID 1832, 2009;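 active = inhibition past about -25% in most replicates, and total fluorescence under double the plate's negative control median, limit read from the data; inconclusive = replicates evenly split on the limit, or fluorescence at least double controls; inactive = too little inhibition in most replicates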;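 also: 0% = DMSO and -100% = 5 µM competing unlabeled TCR2 RNA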
Runt-SMMHC FRET: inhibitors of RUNX1 Runt–CBFb-SMMHC binding, primary screen, biochemical, FRET, Cerulean-Runt, Venus-CBFb-SMMHC, uHTS; Runt-related transcription factor 1 (Homo sapiens) + Core-binding factor subunit beta …; Cerulean-Runt/Venus-CBFb-SMMHC FRET ratio 530/480, 1 h; 220,000 compounds, 0.74% hits; inhibition, % at 20 µM;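 active = mean inhibition across duplicate retests at 20 µM reaching about 50%, limit read from the data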;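 also: 0% = DMSO wells and 100% = wells with excess untagged CBFb-SMMHC; inhibitors lower the FRET ratio by blocking Runt binding to CBFb-SMMHC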
RanGTP-Imp inh: inhibitors of RanGTP-importin-beta interaction, primary screen, biochemical, FRET, CFP-Ran, YFP-importin-beta, homogeneous; Ran GTPase (GTP-bound) - importin-beta complex; cell-free CFP-Ran/YFP-importin-beta FRET ratio; inhibition, % (no concentration beside the values); 300,000 compounds, 1.1% hits;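 active = more than half of the replicate wells show a fall in the fluorescence ratio signal beyond about 16%, limit read from the data, passing the limit was not always enough; inconclusive = exactly half of the replicate wells pass the set limit; inactive = fewer than half of replicates pass the limit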;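 also: 0% = DMSO wells and 100% = Ran loaded with GDP instead of GTP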
KLK7 zymogen act: proKLK7 zymogen activators, primary screen, biochemical, fluorescence intensity; purified proKLK7, EDANS-DABCYL substrate fluorescence; 100% is mature enzyme control, 0% vehicle; activation, % at 7 µM; 370,000 compounds, 0.9% hits;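 active = activation above the mean of all tested compounds plus 3 SD, computed per campaign excluding outliers beyond control limits, cut at about 13% in these data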
proKLK7 act conf: proKLK7 zymogen activators, confirmation, biochemical, fluorescence intensity, triplicate; purified proKLK7, EDANS-DABCYL substrate fluorescence; scaled: vehicle 0, mature enzyme 100; 3,200 compounds, 68% hits; shares compounds with KLK7 zymogen act; activation, % at 7 µM;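 active = activation, as change over the incubation, above the mean of all tested compounds plus 3 SD, cut at about 13% in these data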
EDANS-DABCYL int: EDANS-DABCYL substrate optical interference, artefact control for kallikrein-7 zymogen activator project, biochemical, fluorescence intensity, high throughput. shares compounds with KLK7 zymogen act. no enzyme, 4 h; solvent 0%, active enzyme control 100%. activation, % at 7 µM. 3,200 compounds, 80% hits. AID 686952, 2013;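 active = activation above the all-compound mean plus 3 SD, ignoring values outside control-based bounds, cut at about 4.8% in these data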;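 also: value is the 4 h activation minus the activation read at time zero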
EDANS interf: EDANS fluorescence interference in dose response, no enzyme; shares compounds with KLK7 zymogen act; EDANS-DABCYL peptide fluorescence interference; EC50, µM; 250 compounds, 20% hits; AID 720493;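 active = compounds that raise the fluorescence signal in this interference counterscreen, with EC50 at or below 10 µM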;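 also: intact quenched peptide substrate alone read at 355 nm excitation and 520 nm emission; signal is fluorescence gain from T0 to T4 after four hours at room temperature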
An asterisk follows results filed as active; i = inactive; ? = inconclusive; · = no result shown.

SMILES | Runt-CBFb FRET | MEX-5 binding | Runt-SMMHC FRET | RanGTP-Imp inh | KLK7 zymogen act | proKLK7 act conf | EDANS-DABCYL int | others
COc1cccc(-c2cc(C(F)(F)F)c(C#N)c(=O)[nH]2)c1 | 5 | -1 | 16 | -3 | 17* | 40* | 51*
Cc1ccc(C#N)c(SCC(=O)Nc2nccs2)n1 | 3 | -2 | 1 | 2 | 130* | 209* | 182*
CCC1CCc2c(sc(NC(=O)c3ccco3)c2C(N)=O)C1 (centres undefined) | -1 | 2 | 6 | 3 | 91* | -13 | -16
O=C(O)c1ccc(-c2ccc(-c3ccccc3)cc2)s1 | · | 1 | · | 0 | · | · | ·
CN(CC(=O)Nc1ccc(Cl)c(S(=O)(=O)N2CCOCC2)c1)C(=O)c1ccc(C#N)cc1 | · | · | · | · | 1 | · | ·
CCN(CC)CCCN1C(=O)C(=O)/C(=C(/O)c2ccc(Cl)cc2)C1c1ccccn1 (centres undefined) | 0 | 0 | -3 | 1 | 0 | · | ·
Cn1c(NCC2CCCCC2)nc2cc(-c3ccsc3)sc2c1=O | · | · | · | · | -1 | · | ·
CCOC(=O)c1c(NC(=S)N2CCN(C)CC2)sc2c1CCN(C(=O)OCC)C2 | 7 | 2 | 2 | 2 | 1 | · | ·
Cc1ccc(S(=O)(=O)NCc2ccccc2)cc1C(=O)NC(C)c1ccc(S(N)(=O)=O)cc1 (centres undefined) | · | · | · | · | 0 | · | ·
CCOC(=O)C1CCN(c2cc3c(cc2NC(=O)c2ccccc2)n(C)c(=O)n3C)CC1 | · | 2 | · | -17 | 20* | 12 | 12*
O=C(NCc1cccc(C(F)(F)F)c1)c1ccc2nc([C@H]3C[C@H](O)[C@@H](CO)O3)[nH]c2c1 | · | · | · | · | 0 | · | ·
CCc1cc(=O)oc2cc(C)c(CN3CCCCC3)c(O)c12 | -2 | -2 | -15 | -6 | -1 | · | ·
CC(=O)Oc1ccc2c3c(c(=O)oc2c1)CCCC3 | · | 1 | · | 6 | 495* | 688* | 685*
CC(C)C[C@@H](CNCC(=O)[C@H](Cc1ccccc1)NC(=O)c1[nH]cnc1C(=O)N[C@@H](C)CN)NC(=O)c1nc[nH]c1C(=O)N[C@@H](C)C(=O)O | · | · | · | · | 0 | · | ·
Cc1ccc(-c2nnc(SCC(=O)Nc3ccc(-c4nc5ccc(C)cc5s4)cc3)n2Cc2ccco2)cc1 | · | · | · | · | 104* | 94* | 116*
Cc1cccn2c(=O)c3cc(C(=O)N4c5ccccc5CC4C)n(C)c3nc12 (centres undefined) | 2 | -6 | 14 | 2 | -1 | · | ·
Cc1cccn2c(=O)c3cc(C(=O)N4CCOCC4)n(C)c3nc12 | · | 2 | · | 4 | 20* | 46* | 35* | EDANS interf=>70
CCC(NC(=O)OC(C)(C)C)C(=O)Oc1ccc2c3c(c(=O)oc2c1)CCC3 (centres undefined) | 18 | 0 | 35 | -2 | 107* | 664* | 670*
COc1ncccc1-c1cnc2cccnn12 | · | · | · | · | 34* | 58* | 58*
O=C(c1nc2ccc(Cl)cn2c1CNCCn1ccnc1)N1CCCCCCC1 | 1 | 0 | 4 | -2 | 0 | · | ·
CCOC(=O)[C@@]12CCC3=C1N(CCC3)C(=O)[C@H](CC(=O)NCCCOC)C2 | · | · | · | · | 0 | · | ·
CC1CCC(NC(=O)C2CCN(C(=O)Nc3ccccc3)CC2)CC1 (centres undefined) | · | · | · | · | -1 | · | ·
Cc1ccccc1S(=O)(=O)NC(=O)C1(C)CCN1C(=O)CC(c1ccccc1)c1ccccc1 (centres undefined) | · | · | · | · | 0 | · | ·
COCCNC(=O)c1c(N)[nH]c(C(=O)c2ccc(Br)cc2)c1-c1ccc(Br)cc1 | · | · | · | · | 0 | · | ·
Cc1cc(=O)oc2c3c(cc(OCC(=O)NCc4ccco4)c12)OC(C)(C)CC3 | · | 0 | · | 3 | 12 | · | ·
SMILES | Runt-CBFb FRET | MEX-5 binding | Runt-SMMHC FRET | RanGTP-Imp inh | KLK7 zymogen act | proKLK7 act conf | EDANS-DABCYL int | others
NC(=O)NN=C1CCN2CCCc3cccc1c32 | · | · | · | · | 30* | 51* | 55*
COc1ccc(C2C(C#N)=C(N)Oc3cc(O)ccc32)cc1 (centres undefined) | · | · | · | · | -1 | · | ·
COc1ccc([C@H]2C[C@@H](O)[C@H](n3cc(C4CC4)nn3)CN2Cc2cccs2)cc1 | · | · | · | · | 0 | · | ·
CCCCSc1nc2sc3c(c2c(=O)n1-c1ccccc1)CCN(C)C3 | · | 1 | · | -10 | -8 | · | ·
CN1C(=O)c2cccc3c(S(N)(=O)=O)ccc1c23 | · | -1 | · | ? | 71* | 56* | 66*
C[C@@H]1O[C@@H](OC[C@@H]2O[C@H](Oc3c(-c4ccc(O)cc4)oc4cc(O)cc(O)c4c3=O)[C@@H](O)[C@H](O)[C@H]2O)[C@H](O)[C@H](O)[C@H]1O | · | · | · | · | 0 | · | ·
CC(C)(C)c1ccc(S(=O)(=O)N2CCCC(C(=O)NCc3ccco3)C2)cc1 (centres undefined) | · | · | · | · | 0 | · | ·
CCOc1ccc(NC(=O)c2ccc(NC(=O)c3cn4c5c(c(N6CCN(C)CC6)c(F)cc5c3=O)OCC4C)cc2)cc1 (centres undefined) | -1 | 0 | 5 | 3 | 43* | 10 | 8.4*
CN1C(=O)c2cccc3c(S(=O)(=O)NCc4ccco4)ccc1c23 | -13 | 0 | 63 | -1 | 21* | 14* | 14*
O=C(O)c1ccc(N2N=C(c3ccccc3)CC2c2ccccc2)cc1 (centres undefined) | · | 3 | · | 5 | 64* | 64* | 75*
Cc1cc(OC(=O)c2ccco2)c2c(C)cc(=O)oc2c1 | -2 | 3 | -6 | -3 | 1 | · | ·
COc1ccc(OC)c(/C=N/NC(=O)C(O)c2ccccc2)c1 (centres undefined) | · | 0 | · | 1 | 41* | 34* | 36*
CC(=O)c1ccc(-c2ccc(C(=O)NCC(c3ccco3)N(C)C)o2)cc1 (centres undefined) | · | · | · | · | 19* | 6 | 12*
CC1(C(=O)Nc2ccc3c(c2)OCCO3)CN(S(C)(=O)=O)CC(=O)N1CC(F)(F)F (centres undefined) | · | · | · | · | 0 | · | ·
Cc1cc(C)c2c(N)c(C(=O)Nc3ccccc3Br)sc2n1 | · | -1 | · | 4 | 179* | 124* | 56*
COc1ccc(OC)c2c1CCC2=O | -3 | 1 | 0 | -1 | 13* | 19* | 23*
